According to ChEMBL document CHEMBL2331438, “An efficient domino reaction in ionic liquid: synthesis and biological evaluation of some pyrano- and thiopyrano-fused heterocycles” (2013):
Values after ≈ are worked out from the molar mass of the structure shown.

Legend:
[1] = Antioxidant activity assessed as ascorbic acid equivalent ferric ion reducing activity per 100 gram at 200 ug/ml by FRAP assay; assay type: functional
[2] = test system: Mycobacterium tuberculosis; assay: Antimycobacterial activity against Mycobacterium tuberculosis H37Rv at 250 ug/ml; assay type: functional
Summary of the method: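 M. tuberculosis H37Rv tested on L.J. (Löwenstein–Jensen) medium.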

Candida albicans = assay: Antifungal activity against Candida albicans MTCC 227 after 48 hrs by broth microdilution method; assay type: functional; conditions: MTCC 227, 48 h
Aspergillus fumigatus = assay: Antifungal activity against Aspergillus fumigatus MTCC 3008 after 48 hrs by broth microdilution method; assay type: functional; conditions: MTCC 3008, 48 h
Vibrio cholerae = assay: Antibacterial activity against Vibrio cholerae MTCC 3906 after 24 hrs by broth microdilution method; assay type: functional; conditions: MTCC 3906, 24 h
Salmonella typhi = assay: Antibacterial activity against Salmonella typhi MTCC 98 after 24 hrs by broth microdilution method; assay type: functional, Salmonella enterica subsp. enterica serovar Typhi; conditions: Salmonella enterica, MTCC 98, 24 h
Escherichia coli = assay: Antibacterial activity against Escherichia coli MTCC 443 after 24 hrs by broth microdilution method; assay type: functional; conditions: MTCC 443, 24 h
Streptococcus pneumoniae = assay: Antibacterial activity against Streptococcus pneumoniae MTCC 1936 after 24 hrs by broth microdilution method; assay type: functional; conditions: MTCC 1936, 24 h
Clostridium tetani = assay: Antibacterial activity against Clostridium tetani MTCC 449 after 24 hrs by broth microdilution method; assay type: functional; conditions: MTCC 449, 24 h
Bacillus subtilis = assay: Antibacterial activity against Bacillus subtilis MTCC 441 after 24 hrs by broth microdilution method; assay type: functional; conditions: MTCC 441, 24 h

| SMILES | Activity [1] [mmol] | inhibition at 250 µg/mL [2] [%] | MIC (Candida albicans) [µg/mL] | MIC (Aspergillus fumigatus) [µg/mL] | MIC (Vibrio cholerae) [µg/mL] | MIC (Salmonella typhi) [µg/mL] | MIC (Escherichia coli) [µg/mL] | MIC (Streptococcus pneumoniae) [µg/mL] | MIC (Clostridium tetani) [µg/mL] | MIC (Bacillus subtilis) [µg/mL] |
| --- | --- | --- | --- | --- | --- | --- | --- | --- | --- | --- |
| Cc1ccc(-n2nc(C)c3c2OC(C)(C)[C@H]2COc4ccc5c(C)cc(=O)oc5c4[C@@H]32)cc1 | 240 | 32 | 250 (≈ 565 µM) | 250 (≈ 565 µM) | 500 (≈ 1130 µM) | 250 (≈ 565 µM) | 100 (≈ 226 µM) | 100 (≈ 226 µM) | 250 (≈ 565 µM) | 250 (≈ 565 µM) |
| Cc1nn(-c2ccc([N+](=O)[O-])cc2)c2c1[C@@H]1c3cc4cccc(C)c4nc3SC[C@@H]1CO2 | 49.8 | 20 | > 1000 | > 1000 | 250 (≈ 562 µM) | 62.5 (≈ 141 µM) | 100 (≈ 225 µM) | 200 (≈ 450 µM) | 200 (≈ 450 µM) | 250 (≈ 562 µM) |
| Cc1nn(-c2cccc(Cl)c2)c2c1[C@@H]1c3cc4ccccc4nc3SC[C@@H]1CO2 | 128 | 61 | > 1000 | 1000 (≈ 2380 µM) | 200 (≈ 476 µM) | 100 (≈ 238 µM) | 62.5 (≈ 149 µM) | 250 (≈ 595 µM) | 125 (≈ 298 µM) | 200 (≈ 476 µM) |
| Cc1ccc(-n2nc(C)c3c2OC[C@H]2COc4ccc5c(C)cc(=O)oc5c4[C@@H]32)cc1 | 213 | 32 | 1000 (≈ 2410 µM) | 250 (≈ 603 µM) | 200 (≈ 483 µM) | 250 (≈ 603 µM) | 200 (≈ 483 µM) | 250 (≈ 603 µM) | 200 (≈ 483 µM) | 250 (≈ 603 µM) |
| Cc1nn(-c2ccccc2Cl)c2c1[C@@H]1c3c(ccc4c(C)cc(=O)oc34)OC[C@@H]1CO2 | 200 | 30 | 1000 (≈ 2300 µM) | > 1000 | 250 (≈ 575 µM) | 100 (≈ 230 µM) | 125 (≈ 287 µM) | 100 (≈ 230 µM) | 200 (≈ 460 µM) | 62.5 (≈ 144 µM) |
| Cc1nn(-c2ccc(Cl)c(Cl)c2)c2c1[C@@H]1c3c(ccc4c(C)cc(=O)oc34)OC[C@@H]1C(C)(C)O2 | 150 | 70 | 200 (≈ 402 µM) | 500 (≈ 1010 µM) | 125 (≈ 251 µM) | 250 (≈ 503 µM) | 200 (≈ 402 µM) | 250 (≈ 503 µM) | 250 (≈ 503 µM) | 250 (≈ 503 µM) |
| Cc1nn(-c2cccc(Cl)c2)c2c1[C@@H]1c3cc4cccc(C)c4nc3SC[C@@H]1CO2 | 125 | 82 | 1000 (≈ 2300 µM) | 200 (≈ 461 µM) | 200 (≈ 461 µM) | 500 (≈ 1150 µM) | 250 (≈ 576 µM) | 250 (≈ 576 µM) | 200 (≈ 461 µM) | 250 (≈ 576 µM) |
| Cc1nn(-c2ccc([N+](=O)[O-])cc2)c2c1[C@@H]1c3c(ccc4c(C)cc(=O)oc34)OC[C@@H]1C(C)(C)O2 | 138 | 88 | 250 (≈ 528 µM) | 500 (≈ 1060 µM) | 200 (≈ 422 µM) | 125 (≈ 264 µM) | 200 (≈ 422 µM) | 200 (≈ 422 µM) | 200 (≈ 422 µM) | 200 (≈ 422 µM) |
| Cc1nn(-c2ccccc2Cl)c2c1[C@@H]1c3cc4cccc(C)c4nc3SC[C@@H]1C(C)(C)O2 (single isomer, unassigned) | 115 | 50 | 250 (≈ 541 µM) | 500 (≈ 1080 µM) | 200 (≈ 433 µM) | 100 (≈ 216 µM) | 200 (≈ 433 µM) | 250 (≈ 541 µM) | 100 (≈ 216 µM) | 250 (≈ 541 µM) |
| Cc1nn(-c2ccccc2Cl)c2c1[C@@H]1c3cc4ccccc4nc3SC[C@@H]1CO2 | 90.9 | 52 | 1000 (≈ 2380 µM) | > 1000 | 250 (≈ 595 µM) | 250 (≈ 595 µM) | 250 (≈ 595 µM) | 100 (≈ 238 µM) | 250 (≈ 595 µM) | 125 (≈ 298 µM) |
| Cc1nn(-c2ccccc2)c2c1[C@@H]1c3c(ccc4c(C)cc(=O)oc34)OC[C@@H]1CO2 | 120 | 65 | > 1000 | > 1000 | 250 (≈ 624 µM) | 200 (≈ 499 µM) | 250 (≈ 624 µM) | 250 (≈ 624 µM) | 250 (≈ 624 µM) | 500 (≈ 1250 µM) |
| Cc1cc(=O)oc2c3c(ccc12)OC[C@@H]1COc2c(c(-c4ccccc4)nn2-c2ccccc2)[C@H]31 | 163 | 68 | 500 (≈ 1080 µM) | 500 (≈ 1080 µM) | 100 (≈ 216 µM) | 125 (≈ 270 µM) | 62.5 (≈ 135 µM) | 100 (≈ 216 µM) | 100 (≈ 216 µM) | 125 (≈ 270 µM) |
| Cc1nn(-c2cccc(Cl)c2)c2c1[C@@H]1c3c(ccc4c(C)cc(=O)oc34)OC[C@@H]1C(C)(C)O2 | 225 | 29 | 500 (≈ 1080 µM) | 1000 (≈ 2160 µM) | 250 (≈ 540 µM) | 200 (≈ 432 µM) | 200 (≈ 432 µM) | 62.5 (≈ 135 µM) | 200 (≈ 432 µM) | 200 (≈ 432 µM) |
